{"data": "Published values of several laboratories", "target": "Serine/threonine-protein kinase 33 (STK33, Homo sapiens, UniProt Q9BYT3)", "note": "Each line is one published result; the experiments were not run side by side."}
{"Compound": "Cc1ccc(C(=O)Nc2ccc(CN3CCN(C)CC3)c(C(F)(F)F)c2)cc1C#Cc1cnc2cccnn12", "assay": "enzyme activity, inhibitor", "setting": "23.5 nM", "measurement": "remaining activity", "value": "96%"}
{"Compound": "COc1cc(Cl)c(C(=O)N[C@@H](CN[C@H]2CC[C@@H](N)CC2)Cc2ccc(C#N)cc2)cc1-c1ccc(CN[C@H](C)c2ccc(C)cc2)o1", "assay": "enzyme activity, inhibitor", "setting": "1 µM", "measurement": "remaining activity", "value": "99%"}
{"Compound": "O=C(Nc1cnn(-c2csc(C(=O)NC3COC3)c2)c1)Nc1ccccc1Cl", "assay": "enzyme activity, inhibitor", "setting": "5 µM", "measurement": "remaining activity", "value": "99.3%"}
{"Compound": "FC(F)(F)Oc1cccc(-c2cnc3ccc(-c4ccncc4)nn23)c1", "assay": "enzyme activity, inhibitor, radiometric", "setting": "5 µM", "measurement": "activity vs control", "value": "100%"}
{"Compound": "Cc1ccc(Nc2nccc(N(C)c3ccc4c(C)n(C)nc4c3)n2)cc1S(N)(=O)=O", "assay": "enzyme activity, inhibitor", "setting": "10 µM", "measurement": "inhibition", "value": "34%"}
{"Compound": "CCS(=O)(=O)c1cc2cc(C[C@@](O)(CC(C)(C)c3ccc(F)cc3C(N)=O)C(F)(F)F)[nH]c2cn1", "assay": "cell-free assay, competition with immobilised ligand", "setting": "1 µM", "measurement": "remaining binding", "value": "91%"}
{"Compound": "CCCS(=O)(=O)Nc1ccc(F)c(C(=O)c2c[nH]c3ncc(-c4ccc(Cl)cc4)cc23)c1F", "assay": "enzyme activity, inhibitor", "setting": "1 µM", "measurement": "inhibition", "value": "< 10%"}
{"Compound": "COc1cc(Nc2cnc(C#N)c(O[C@H](C)CN(C)C)n2)ncc1-c1cnn(C)c1", "assay": "enzyme activity, inhibitor, radiometric", "setting": "1 µM", "measurement": "remaining activity", "value": "59%"}
{"Compound": "Cn1cncc1C1=CN(c2ncnc3[nH]cnc23)CCS1", "assay": "enzyme activity, inhibitor, radiometric", "setting": "50 nM", "measurement": "inhibition", "value": "23.6%"}
{"Compound": "Cc1nccc(COC(=O)N2C[C@@H]3[C@@H](CNC(=O)c4ccc5[nH]nnc5c4)[C@@H]3C2)n1", "assay": "cell-free assay, competition with immobilised ligand", "setting": "1 µM", "measurement": "remaining binding", "value": "93%"}
{"Compound": "Cc1cc(NC(=O)c2cccc3cc(-c4cccc5[nH]nc(N)c45)ccc23)ccc1F", "assay": "enzyme activity, inhibitor", "setting": "0.1 µM", "measurement": "activity vs control", "value": "126%"}
{"Compound": "CS(=O)(=O)N1CCCC(NC(=O)[C@H](CCC2CCCCC2)NC(=O)c2ccc(CNc3ncnc4c3nnn4-c3ccccc3)cc2)C1 (stereo partly shown)", "assay": "cell-free assay, competition with immobilised ligand", "setting": "0.1 µM", "measurement": "remaining binding", "value": "84%"}
{"Compound": "Cc1ncc([N+](=O)[O-])n1C(=NO)c1ccccc1C(F)(F)F", "assay": "enzyme activity, inhibitor", "setting": "10 µM", "measurement": "inhibition", "value": "11.4%"}
{"Compound": "Cn1cc(Cl)c2c(Oc3c(F)cc(Nc4cc(Cl)nc(N)n4)cc3F)ccnc21", "assay": "cell-free assay, competition with immobilised ligand", "setting": "0.1 µM", "measurement": "remaining binding", "value": "100%"}
{"Compound": "Cn1cnc(Br)c1C1=CN(c2ncnc3[nH]cnc23)CCS1", "assay": "enzyme activity, inhibitor, radiometric", "setting": "50 nM", "measurement": "inhibition", "value": "35.8%"}
{"Compound": "CCCCN(CCCC)C(=O)CN1C[C@H](c2cc(OC)c3c(c2)OCO3)[C@@H](C(=O)O)[C@@H]1CC(C)(C)CCC", "assay": "cell-free assay, competition with immobilised ligand", "setting": "1 µM", "measurement": "remaining binding", "value": "100%"}
{"Compound": "Cc1ccc(NC(=O)c2ccc(C)c(C(F)(F)F)c2)cc1C#Cc1nn(C2CCC(O)CC2)c2ncnc(N)c12 (stereo not shown)", "assay": "cell-free assay", "setting": "10 µM", "measurement": "remaining signal", "value": "109%"}
{"Compound": "COc1cc(-c2cn(C3CCc4ccccc4N(CC(F)(F)F)C3=O)nn2)ccc1-n1ccc(C)n1 (stereo not shown)", "assay": "cell-free assay, competition with immobilised ligand", "setting": "1 µM", "measurement": "remaining binding", "value": "100%"}
{"Compound": "Nc1ncnc2occ(-c3ccc(NC(=O)Nc4cc(C(F)(F)F)ccc4F)cc3)c12", "assay": "enzyme activity, inhibitor", "setting": "20 µM", "measurement": "remaining activity", "value": "4.3%"}
